Experiments:
[1] = biological target: T1, Adenosine receptor A1 (Homo sapiens, UniProt P30542); assay: Displacement of [3H]CCPA from human adenosine receptor A1 expressed in CHO cell membranes incubated for 90 mins by radioligand competition assay; set-up: species or system Cell membrane
T1 sequence (P30542 whole entry): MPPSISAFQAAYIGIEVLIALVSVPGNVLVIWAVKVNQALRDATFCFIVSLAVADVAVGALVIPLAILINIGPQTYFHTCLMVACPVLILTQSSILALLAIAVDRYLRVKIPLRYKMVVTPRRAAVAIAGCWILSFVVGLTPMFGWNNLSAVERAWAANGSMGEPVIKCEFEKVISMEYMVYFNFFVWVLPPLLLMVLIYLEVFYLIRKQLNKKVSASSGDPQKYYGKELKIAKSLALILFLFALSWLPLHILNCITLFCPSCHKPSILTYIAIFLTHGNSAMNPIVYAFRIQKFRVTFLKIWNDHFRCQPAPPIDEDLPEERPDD

[2] = biological target: Adenosine receptor A2a (Rattus norvegicus, UniProt P30543); assay: Displacement of [3H]MSX2 from adenosine receptor A2A in rat brain striatum membranes incubated for 30 mins by radioligand competition assay; type: cell membranes, Cell membrane
[3] = biological target: T2, Adenosine receptor A1 (Rattus norvegicus, UniProt P25099); assay: Displacement of [3H]DPCPX from rat adenosine receptor A1 by radioligand competition assay
T2 sequence (P25099 whole entry): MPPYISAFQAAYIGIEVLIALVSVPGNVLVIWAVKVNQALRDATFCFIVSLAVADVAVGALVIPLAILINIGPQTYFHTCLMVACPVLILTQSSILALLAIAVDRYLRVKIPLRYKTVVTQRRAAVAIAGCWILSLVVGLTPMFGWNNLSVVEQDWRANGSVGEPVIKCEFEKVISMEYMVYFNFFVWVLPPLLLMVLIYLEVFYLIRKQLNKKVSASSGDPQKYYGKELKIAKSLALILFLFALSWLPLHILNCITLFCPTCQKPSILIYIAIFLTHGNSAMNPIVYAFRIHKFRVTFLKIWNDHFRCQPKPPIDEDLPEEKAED
How it was run: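 Rat brain cortical membranes, [3H]DPCPX 0.4 nM. Nonspecific binding defined by 10 μM DPCPX. Curves run with and without 100 μM GTP. Incubation 90 min at rt in 50 mM Tris-HCl pH 7.4, after 20 min adenosine deaminase preincubation. Filtration, then scintillation counting. GTP shift is the IC50 with GTP divided by the IC50 without GTP.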

[4] = biological target: T2, Adenosine receptor A1; assay: Displacement of [3H]CCPA from rat adenosine receptor A1 by radioligand competition assay
How it was run: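 A1 competition binding with [3H]CCPA, 0.5 nM. Membranes: CHO cells expressing human A1, or rat brain cortex. Membranes preincubated 20 min with adenosine deaminase (2 U/mL per mg protein). Incubation 90 min at rt in 50 mM Tris-HCl pH 7.4 with 2.5% final DMSO. Nonspecific binding defined by 10 µM 2-chloroadenosine. GF/B filtration, scintillation counting.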

[5] = biological target: T2, Adenosine receptor A1; assay: Displacement of [3H]DPCPX from rat brain cortical membrane A1AR in presence of 100 uM of GTP by scintillation counting analysis; type: cell membranes, Cortex, Cell membrane
[6] = biological target: Adenosine receptor A2a (Homo sapiens, UniProt P29274); assay: Displacement of [3H]MSX2 from human adenosine receptor A2A expressed in HEK293 cell membranes incubated for 30 mins by radioligand competition assay; set-up: species or system Cell membrane
[7] = biological target: T3, Adenosine receptor A3 (Rattus norvegicus) (UniProt P28647); assay: Displacement of [3H]NECA from rat adenosine receptor A3 expressed in CHO cell membranes at 0.1 uM incubated for 60 mins by radioligand competition assay relative to control; details: Cell membrane
T3 sequence (whole entry): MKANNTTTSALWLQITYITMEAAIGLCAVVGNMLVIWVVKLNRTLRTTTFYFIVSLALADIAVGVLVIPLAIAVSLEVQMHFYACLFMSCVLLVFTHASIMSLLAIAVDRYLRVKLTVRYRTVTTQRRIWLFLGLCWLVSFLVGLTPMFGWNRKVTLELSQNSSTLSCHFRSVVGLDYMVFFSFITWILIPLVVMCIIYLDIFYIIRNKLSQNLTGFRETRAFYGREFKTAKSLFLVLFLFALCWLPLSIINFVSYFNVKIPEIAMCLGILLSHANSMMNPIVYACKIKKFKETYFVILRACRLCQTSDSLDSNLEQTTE
How it was run: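 CHO membranes expressing rat A3, [3H]NECA 10 nM. Nonspecific binding defined by 100 µM R-PIA. Preincubated 20 min with adenosine deaminase, then 60 min at rt in 50 mM Tris-HCl pH 7.4 with 2.5% DMSO. GF/B filtration, scintillation counting.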

Adenosine receptor A2a (Homo sapiens, UniProt P29274), sequence (P29274 whole entry): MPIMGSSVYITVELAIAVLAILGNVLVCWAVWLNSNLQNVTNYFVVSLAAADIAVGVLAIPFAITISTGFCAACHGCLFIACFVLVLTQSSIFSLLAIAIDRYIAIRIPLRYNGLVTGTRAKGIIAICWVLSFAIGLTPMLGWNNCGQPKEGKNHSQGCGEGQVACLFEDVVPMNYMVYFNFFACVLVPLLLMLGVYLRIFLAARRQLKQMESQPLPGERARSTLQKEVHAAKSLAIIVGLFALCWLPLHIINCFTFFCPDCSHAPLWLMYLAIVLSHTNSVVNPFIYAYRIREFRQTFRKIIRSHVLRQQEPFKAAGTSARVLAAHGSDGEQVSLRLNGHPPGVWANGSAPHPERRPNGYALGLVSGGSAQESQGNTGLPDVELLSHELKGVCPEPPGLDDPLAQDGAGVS
Adenosine receptor A2a (Rattus norvegicus, UniProt P30543), sequence (P30543 whole entry): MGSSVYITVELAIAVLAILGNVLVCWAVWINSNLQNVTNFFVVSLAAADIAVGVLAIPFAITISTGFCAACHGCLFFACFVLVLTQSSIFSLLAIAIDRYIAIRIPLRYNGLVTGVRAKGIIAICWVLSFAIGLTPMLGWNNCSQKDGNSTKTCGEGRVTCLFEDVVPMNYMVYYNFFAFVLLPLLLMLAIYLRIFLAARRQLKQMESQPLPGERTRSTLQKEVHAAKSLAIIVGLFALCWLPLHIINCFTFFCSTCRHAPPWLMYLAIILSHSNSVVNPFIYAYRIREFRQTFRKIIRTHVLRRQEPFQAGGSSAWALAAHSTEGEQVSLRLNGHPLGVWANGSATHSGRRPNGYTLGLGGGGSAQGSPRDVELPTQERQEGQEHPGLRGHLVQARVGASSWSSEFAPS

## COc1ccc(C(=O)Nc2nc(-c3ccccc3)c(C(=O)c3ccc(C)cc3)s2)cc1
[1]
  Ki: 9.69 nM
[2]
  Ki: > 1000 nM
[3]
  Ki: 0.0709 nM
[4]
  Ki: 0.529 nM
[5]
  IC50: 0.0763 nM
[6]
  Ki: > 1000 nM
[7]
  inhibition: 13%

Source: ChEMBL document CHEMBL4680130, “Substituted 4-phenylthiazoles: Development of potent and selective A, A and dual A/A adenosine receptor antagonists” (Eur J Med Chem, 2020)
